Tb hexokinase: Trypanosoma brucei hexokinase 1 inhibitors, primary screen, biochemical, G6PDH-coupled NADH absorbance, MLSCN library | 220,000 compounds, 0.11% hits | inhibition, % at 10 µM | recombinant TbHK1, G6PDH-coupled NADH A340;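 active = inhibition of 50% or more in the single-dose primary screen; inactive = inhibition below 50%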
NPY-Y2 antag: NPY-Y2 receptor antagonists, primary screen, cell-based. 140,000 compounds, 0.99% hits. inhibition, % at 2.7 µM. Neuropeptide Y receptor type 2 (Homo sapiens), P49146. NPY-Y2 expressing cells, antagonist mode;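 note: 0% = vehicle with agonist challenge and 100% = reference antagonist with challenge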
Target sequence (P49146 whole entry, looked up): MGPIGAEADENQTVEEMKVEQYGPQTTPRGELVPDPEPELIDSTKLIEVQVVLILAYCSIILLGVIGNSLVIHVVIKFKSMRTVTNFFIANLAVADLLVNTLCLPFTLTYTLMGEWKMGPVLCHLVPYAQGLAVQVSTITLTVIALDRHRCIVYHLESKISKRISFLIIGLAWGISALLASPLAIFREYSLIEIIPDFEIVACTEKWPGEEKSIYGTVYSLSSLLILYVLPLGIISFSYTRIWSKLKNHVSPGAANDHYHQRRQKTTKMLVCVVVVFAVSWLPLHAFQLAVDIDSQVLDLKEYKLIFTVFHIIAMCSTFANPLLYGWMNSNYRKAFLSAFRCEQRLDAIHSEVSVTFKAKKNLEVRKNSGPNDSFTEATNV
NPY-Y1 antag: NPY-Y1 receptor antagonists, primary screen, cell-based. HEK293-CNG Y1 cells, membrane potential fluorescence; NPY at EC95, then isoproterenol. AID 1040, 2008. 200,000 compounds, 1% hits. inhibition, % at 3.6 µM. Neuropeptide Y receptor type 1 (Homo sapiens), P25929;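 active = inhibition above the campaign mean inhibition of all tested compounds plus 3 SD, cut at about 20% in these data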;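 note: 0% = DMSO wells given NPY plus isoproterenol and 100% = isoproterenol alone without NPY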
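System: HEK293 cells with Y1 receptor plus CNG channel / Probe or stimulus: NPY 25 nM then isoproterenol 1 µM plus Ro 20-1724 25 µM / Compound: one concentration, 3.6 µM, in 0.4% DMSO / Schedule: compound incubation 1 h at room temperature, readout 45 min post-stimulation / Measured by: membrane potential fluorescence / Read-out: % inhibition of NPY effect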
NPY-Y2 PAM-ag: NPY-Y2 potentiators or agonists, primary screen, cell-based | cells expressing NPY-Y2, potentiator/agonist read-out | activation, % at 3.6 µM | 220,000 compounds, 0.45% hits | AID 1359, 2008; in the data active = activation above about 27%;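 note: cells stimulated with NPY near EC25 plus isoproterenol at EC100; 0% = vehicle plus submaximal agonist and 100% = vehicle plus saturating agonist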
m-calpain inh: inhibitors of pig calpain II, primary screen, biochemical, fluorogenic peptide substrate, 1536-well; inhibition, % at 16 µM; purified calpain II, 30 min; 220,000 compounds, 0.37% hits;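 active = inhibition above about 50%, limit read from the data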
NPY-Y1 PAM-ag: NPY-Y1 receptor potentiators or agonists, primary screen, cell-based. Neuropeptide Y receptor type 1 (Homo sapiens), P25929. activation, % at 3.6 µM. 220,000 compounds, 0.37% hits. AID 1304, 2008. NPY-Y1 expressing cells, potentiator/agonist activation; in the data active = activation above about 33%, passing the limit was not always enough;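 note: cells stimulated with NPY at EC10 then isoproterenol at EC100; 0% = low agonist plus stimulus and 100% = saturating agonist plus stimulus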
NPY1 antag conf: NPY-Y1 receptor antagonists, retest of hits, confirmation, HEK293-CNG cells, membrane potential fluorescence, triplicate | shares compounds with NPY-Y1 antag | cAMP; NPY challenge against isoproterenol-raised cAMP | inhibition, % at 3.6 µM | 1,200 compounds, 21% hits; in the data active = inhibition above about 20%;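 note: 0% = vehicle with agonist plus stimulus and 100% = stimulus alone without agonist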
NPY2 antag ctr: NPY-Y2 receptor antagonists, selectivity check, confirmation, counter-screen for NPY-Y1 antagonist project, HEK293-CNG cells, membrane potential fluorescence, triplicate; shares compounds with NPY-Y1 antag; antagonism; cells given NPY, then isoproterenol; inhibition, % at 3.6 µM; 1,200 compounds, 28% hits; AID 1255, 2008;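 note: 0% = DMSO with agonist challenge and 100% = reference antagonist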
Active calls of the source: *; i = inactive; . = no result given. Most compounds without a hit are left out; they make up all but 2.3% or so of the library. Cut-off read from the data, not from the text of the source, unless noted: active = inhibition above about 17%; inactive = the rest.

SMILES	Tb hexokinase	NPY-Y2 antag	NPY-Y1 antag	NPY-Y2 PAM-ag	m-calpain inh	NPY-Y1 PAM-ag	NPY1 antag conf	NPY2 antag ctr
COC(=O)C1=C(NC(=O)c2ccccc2C)CCS1	-13	.	10	-2	10	-26	.	.
COc1ccc2nccc(/C=C/c3ccnc4ccc(OC)cc34)c2c1	-33	.	.	-1	17	-6	.	.
Cc1ccc(C(=O)N2CCN(S(=O)(=O)c3ccc(C)c([N+](=O)[O-])c3)C2)cc1	-5	.	1	3	-10	16	.	.
COc1cccc(CN2CCN(S(=O)(=O)c3ccc(Br)cc3)CC2)c1	2	5	0	-3	17	-21	.	.
c1ccc(Cc2noc(CN3CCN(CCOc4ccccc4)CC3)n2)cc1	0	.	-2	-17	-6	-2	.	.
Cc1cccc(OCc2n(CC(=O)OC3CC(C)CCC3C(C)C)c3ccccc3[n+]2C)c1 (configuration not stated)	24	.	28*	-25	-23	-49	24*	39*
COc1cc2c3c(c1)C(C)CC(C)(C)N3C(=O)C2=O (configuration not stated)	-6	.	1	13	1	-5	.	.
CCN(CC)CCNCc1cc(Cl)ccc1OCc1ccccc1F	5	.	24*	4	22	-22	12	14
CCOC(=O)C1(CC2CCCCO2)CCN(Cc2cc(F)ccc2-n2cccn2)CC1 (configuration not stated)	1	.	25*	-16	-9	-2	18	7
Cc1cccc(NC(=O)COc2ccc(/C=N\n3cnnc3)cc2)c1	-3	0	3	6	-1	3	.	.
COC(=O)[C@H](CC(C)C)NC(=O)Nc1ccc(S(N)(=O)=O)cc1	1	.	.	-4	22	2	.	.
O=C(CSCc1ccccc1)Nc1ccc2c(c1)OCO2	2	3	3	3	10	-1	.	.
N#Cc1c(N)nc2c(c1-c1ccc(F)cc1)c(=O)nc1sccn12	-23	.	47*	2	-21	2	-1	4
O=[N+]([O-])c1ccn(-c2nc(-c3ccccc3)cc(C(F)(F)F)n2)n1	-1	.	0	-3	-27	0	.	.
CCN(CC(=O)Nc1ccccc1OC)C(=O)COc1ccc2ccccc2c1	5	15	24*	-16	15	-39	17	7
Cc1cccc(NC(=O)C2CC(=O)N(c3ccccc3)C2)c1C (configuration not stated)	3	1	2	5	-3	6	.	.
Cn1c(=O)c2c(nc(NCc3ccc4c(c3)OCO4)n2Cc2ccccc2)n(C)c1=O	4	11	20	-1	-4	-40	.	.
Cc1cc(C)cc(OCC(=O)Nc2ccc3c4c(cccc24)CC3)c1	-11	4	5	-7	-18	-25	.	.
COc1ccc(N(C)S(=O)(=O)c2cccc(C(=O)NC3CCCCCC3)c2)cc1	1	.	39*	-19	36	-13	10	12
Cc1c(Cl)cnc(NC(=O)COC(=O)Cc2coc3ccc4ccccc4c23)c1Cl	5	9	23*	-14	-47	-33	7	6
COc1ccc(OCC(=O)NNC(=O)c2cccc(O)c2)cc1	-2	.	-1	3	1	0	.	.
Cc1ccc(Oc2nc(-c3cccnc3)nc3ccccc23)c([N+](=O)[O-])n1	-2	.	-4	-5	1	9	.	.
CCOC(=O)Cn1c(C)cc(=O)c2cccc(C)c21	2	2	2	-15	3	13	.	.
O=C(c1ccco1)N1CCN(CC(=O)N2CCCc3c2c(=O)oc2ccc(O)cc32)CC1	-13	-2	6	6	-14	8	.	.
Nc1ccc(Br)c2c1C(=O)c1ccccc1C2=O	2	-5	-8	32	-16	34	.	.
SMILES	Tb hexokinase	NPY-Y2 antag	NPY-Y1 antag	NPY-Y2 PAM-ag	m-calpain inh	NPY-Y1 PAM-ag	NPY1 antag conf	NPY2 antag ctr
COc1ccccc1Nc1nc(N)nc(CN2CCC(Cc3ccccc3)CC2)n1	-5	12	25*	-21	29	-23	14	22*
CCC(C)(C(=O)NC1CCCC1)N(Cc1ccco1)C(=O)Cc1cccs1 (configuration not stated)	1	7	49*	-7	26	-2	22*	12
O=C(C1Cc2ccccc2CN1C(=O)c1ccccc1)N1CCN(c2ccccc2)CC1 (configuration not stated)	5	.	.	-7	-24	8	.	.
CCn1c(SCc2ccc(C#N)cc2)nnc1-c1cccc(Cl)c1	4	5	4	-2	13	-24	.	.
CC(C)c1ccc(SCc2noc(C(=O)NCC3CCCO3)c2C(=O)O)cc1 (configuration not stated)	-1	9	24*	-38	-2	-14	10	10
CN(C)c1ccc(N=Nc2ccccc2C(=O)OCC(=O)NC2CCCC2)cc1	-10	2	2	11	31	12	.	.
c1ccc(-c2nc(Sc3ncnc4c3cnn4-c3ccccc3)n[nH]2)cc1	-7	6	26*	-33	-24	-51	7	9
O=C(O)c1nn(CC(=O)N2CCN(S(=O)(=O)c3ccc(Cl)cc3)CC2)c(=O)c2ccccc12	-7	.	.	7	17	10	.	.
COc1ccc(C)cc1NC(=O)CSc1nnc(COc2ccccc2)n1Cc1ccco1	1	5	21*	-2	28	-35	5	5
CCOC(=O)Cn1nc(-c2ccccc2)nc1-c1ccccc1	6	-2	12	4	-18	3	.	.
O=C(CCCN1C(=O)c2cccc3cccc(c23)C1=O)N1CCc2ccccc2C1	-18	4	23*	-17	17	-18	8	11
O=C(CN1C(=O)C2CC=CCC2C1=O)Nc1nnc(SCc2ccc(Cl)cc2)s1 (configuration not stated)	-1	15	24*	-14	-22	-25	9	10
O=C(NC1CCCCCC1)c1cc(-c2ccccn2)nc2ccccc12	-3	.	24*	-72	-4	-119	25*	18*
CC(C)OC(=O)c1c(N)n(CCCN2CCOCC2)c2nc3ccccc3nc12	-18	1	3	-4	i	-2	.	.
COc1cccc(C(=O)Nc2ccc(F)cc2F)c1	2	6	4	4	-11	-2	.	.
CCC(=O)N(CCC(Cc1ccccc1)c1ccc2c(c1)OCO2)Cc1ccccc1F (configuration not stated)	13	16	47*	-7	24	-18	19	12
COc1ccc(-c2n(Cc3ccccc3)c3ccccc3[n+]2Cc2ccccc2)cc1	-7	.	62*	8	-3	-19	18	22*

Screens deposited in PubChem BioAssay by several laboratories.
